The record followed here is ChEMBL document CHEMBL1671855, “Establishment of a cell-based assay for screening of compounds inhibiting very early events in the cytomegalovirus replication cycle and characterization of a compound identified using the assay” (Antimicrob Agents Chemother, 2008).

The test system of one data set is Caviid betaherpesvirus 2. As to the kind of experiment: Antiviral activity against Guinea pig cytomegalovirus (strain 22122; ATCC VR-682) infected in guinea pig lung fibroblast after 6 to 7 days by plaque reduction assay. Format: functional, organism-based. Summed up: (§1)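 Semiconfluent fibroblasts (HCMV Towne in HFL, GPCMV in guinea pig lung fibroblasts, MCMV Smith in NIH 3T3) in 12-well plates inoculated with 50 or 100 PFU, centrifuged 600 × g 30 min, 1–2 h at 37°C; inoculum replaced by twofold compound dilutions in 1% methylcellulose, 4% FBS. Incubation 4–5 d MCMV, 6–7 d GPCMV, 10–12 d HCMV; crystal violet/formalin stain, plaques counted, triplicate; EC50 by linear regression of log concentration vs % plaque reduction.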
A general note: In a plaque reduction assay, fewer plaques than in the control indicate reduced infectivity or spread.

Data set [1] is described as follows: Antiviral activity against Murine cytomegalovirus strain Smith infected in mouse NIH 3T3 cells after 4 to 5 days by plaque reduction assay. Type of data set: functional, cell-based. The following applies: Murid betaherpesvirus 1, NIH3T3. Summed up:
as §1

Data set [2] has as its system Human betaherpesvirus 5. As to the kind of experiment: Antiviral activity against Human cytomegalovirus Towne infected in human HFL after 10 to 12 days by plaque reduction assay. Type of data set: functional, organism-based. To be noted: Human betaherpesvirus 5, Towne. Summed up: as §1
The subject of data set [3] is Human betaherpesvirus 5. As to the kind of experiment: Antiviral activity against 0.05 MOI Human cytomegalovirus Towne infected in human hTERT-BJ1 cells assessed as decrease in IE1 gene expression at 20 uM after 24 hrs by RT-PCR. Type of data set: functional, organism-based. The following applies: BJ. Summed up:
(§2)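 hTERT-BJ1 cells (4 × 10^5 per T12.5 flask) infected with HCMV at MOI 0.05, cultured with DMSO, 15 μM roscovitine or 20 μM test compound for set periods; cells washed with PBS, stored at −80°C, total RNA purified; IE1, IE2 and G6PD transcripts by quantitative RT-PCR, IE1/IE2 given as CT after normalization to G6PD; triplicate experiments, mean and SD.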

For data set [4], the system named is Human betaherpesvirus 5. As to the kind of experiment: Antiviral activity against Human cytomegalovirus Towne infected in human hTERT-BJ1 cells assessed as inhibition of virus induced infection after 12 hrs post infection by luciferase reporter gene assay. Type of data set: functional, organism-based. The following applies: BJ. Summed up: (§3)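 hTERT-BJ1 cells (3 × 10^4/well, 96-well) infected next day with 2 × 10^3 PFU HCMV Towne and given 20 μM compound or DMSO over varied windows: added at set times and kept to harvest, removed at set times, or present 24 h from set start times. Luciferase measured at 48 h p.i. in three wells; mean and SD.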
For orientation: In a reporter assay the amount or activity of a reporter protein is the signal.

Data set [5] relates to Human betaherpesvirus 5. As to the kind of experiment: Antiviral activity against 3 MOI Human cytomegalovirus Towne infected in human hTERT-BJ1 cells assessed as inhibition of viral DNA replication at 20 uM by qPCR. Format: functional, organism-based. To be noted: BJ. Summed up:
(§4)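 hTERT-BJ1 cells infected with HCMV at MOI 0.05 or 3.0, cultured for set durations with DMSO, 20 μM or 5 μM compound; DNA extracted (QIAamp) and HCMV UL83 and human albumin genes quantified by qPCR against plasmid and cellular DNA standards; viral copies divided by albumin copies as copies per cell; triplicate experiments, mean and SD.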

Data set [6] deals with Human betaherpesvirus 5. As to the kind of experiment: Antiviral activity against Human cytomegalovirus Towne infected in human hTERT-BJ1 cells assessed as inhibition of virus induced infection after 24 hrs post infection by luciferase reporter gene assay. Format: functional, organism-based. To be noted: BJ. Summed up: as §3
The test system of data set [7] is Human betaherpesvirus 5. As to the kind of experiment: Antiviral activity against Human cytomegalovirus Towne infected in human hTERT-BJ1 cells assessed as decrease in G6PD gene expression at 20 uM after 24 hrs by RT-PCR. Format: functional, organism-based. The following applies: BJ. Summed up:
as §2

Data set [8] deals with Human betaherpesvirus 5. As to the kind of experiment: Antiviral activity against 0.05 MOI Human cytomegalovirus Towne infected in human hTERT-BJ1 cells assessed as inhibition of viral DNA replication at 5 uM by qPCR. Type of data set: functional, organism-based. The following applies: BJ. Summed up:
as §4
In general terms: In qPCR the cycle at which signal appears reflects the starting amount.

Data set [9] concerns Human betaherpesvirus 5. As to the kind of experiment: Antiviral activity against 0.05 MOI Human cytomegalovirus Towne infected in human hTERT-BJ1 cells assessed as inhibition of viral DNA replication at 20 uM by qPCR. Format: functional, organism-based. The following applies: BJ. Summed up: as §4
A short description of data set [10]: Selectivity index, ratio of CC50 for human lung fibroblast cells to EC50 for Human cytomegalovirus Towne. Type of data set: toxicity, cell-based. To be noted: read-out: Selectivity Index.
The subject of data set [11] is Human betaherpesvirus 5. As to the kind of experiment: Antiviral activity against Human cytomegalovirus Towne infected in human hTERT-BJ1 cells assessed as inhibition of virus induced infection after 48 hrs post infection by luciferase reporter gene assay. Type of data set: functional, organism-based. To be noted: BJ. Summed up:
as §3

In data set [12] the test system is Human betaherpesvirus 5. As to the kind of experiment: Antiviral activity against Human cytomegalovirus AD169 infected in human U4C-48 cells assessed as decrease in viral titer by luciferase reporter gene assay. Format: functional, organism-based. The following applies: Human betaherpesvirus 5, AD169, U4C-48.
Data set [13] has as its system Human betaherpesvirus 5. As to the kind of experiment: Antiviral activity against 0.05 MOI Human cytomegalovirus Towne infected in human hTERT-BJ1 cells assessed as decrease in IE2 gene expression at 20 uM after 24 hrs by […]. Format: functional, organism-based. The following applies: BJ. Summed up: as §2
In data set [14] the test system is Human betaherpesvirus 5. As to the kind of experiment: Antiviral activity against 0.05 MOI Human cytomegalovirus Towne infected in human hTERT-BJ1 cells assessed as decrease in IE1 gene expression at 15 uM after 24 hrs by RT-PCR. Type of data set: functional, organism-based. To be noted: BJ. Summed up:
as §2

Data set [15] has as its system Human betaherpesvirus 5. As to the kind of experiment: Antiviral activity against 0.05 MOI Human cytomegalovirus Towne infected in human hTERT-BJ1 cells assessed as decrease in IE2 gene expression at 15 uM after 24 hrs by […]. Type of data set: functional, organism-based. To be noted: BJ. Summed up: as §2
Data set [16] relates to Human betaherpesvirus 5. As to the kind of experiment: Antiviral activity against 3 MOI Human cytomegalovirus Towne infected in human hTERT-BJ1 cells assessed as inhibition of viral DNA replication at 5 uM by qPCR. To be noted: BJ. Type of data set: functional, organism-based. Summed up:
as §4

Data set [17] can be described thus: Cytotoxicity against human hTERT-BJ1 cells. Type of data set: cell-based, BJ. Summed up:
(§5)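 Cells at 20–25% confluence in 96-well plates cultured 2–4 days with twofold serial compound dilutions or matching DMSO; supernatant removed, cells rinsed, viability read as ATP luminescence (CellTiter-Glo); triplicate; 50% cytotoxic concentration from log concentration vs RLU plot.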

Data set [18] can be described thus: Selectivity index, ratio of CC50 for human hTERT-BJ1 cells to EC50 for Human cytomegalovirus Towne. Format: toxicity, cell-based, BJ. To be noted: read-out: Selectivity Index.
Data set [19] can be described thus: Cytotoxicity against HLF cells. Type of data set: cell-based. To be noted: human. Summed up: as §5
The test system of data set [20] is Human betaherpesvirus 5. As to the kind of experiment: Antiviral activity against Human cytomegalovirus Towne infected in human hTERT-BJ1 cells assessed as inhibition of attachment of virus particles to the cell surface at 1 mg/ml after 2 hrs post infection by quantitative PCR. Format: functional, organism-based. The following applies: BJ.
Data set [21] relates to Human betaherpesvirus 5. As to the kind of experiment: Antiviral activity against Human cytomegalovirus Towne infected in human hTERT-BJ1 cells assessed as inhibition of attachment of virus particles to the cell surface at 20 uM after 2 hrs post infection by quantitative PCR. Format: functional, organism-based. To be noted: BJ.
The subject of data set [22] is Human betaherpesvirus 5. As to the kind of experiment: Antiviral activity against Human cytomegalovirus Towne infected in human hTERT-BJ1 cells assessed as inhibition of virus induced infection after 6 hrs post infection by luciferase reporter gene assay. Type of data set: functional, organism-based. To be noted: BJ. Summed up: as §3
In data set [23] the test system is Human betaherpesvirus 5. As to the kind of experiment: Antiviral activity against Human cytomegalovirus RC256 infected in human hTERT-BJ1 cells after 1 hr by Immunostaining and Xgal staining. Type of data set: functional, organism-based. The following applies: Human betaherpesvirus 5, RC256, BJ. Summed up:
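hTERT-BJ1 cells infected with HCMV RC256, a β-galactosidase-expressing recombinant Towne strain, in the presence of various compound concentrations; infected cells counted after X-Gal staining to derive EC50.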

Data set [24] relates to Human betaherpesvirus 5. As to the kind of experiment: Antiviral activity against Human cytomegalovirus Towne infected in human hTERT-BJ1 cells assessed as decrease in ICP22 mRNA level at 20 uM after 48 hrs by immunofluorescent assay. Type of data set: functional, organism-based. The following applies: BJ.
Data set [25] relates to Human betaherpesvirus 5. As to the kind of experiment: Antiviral activity against human cytomegalovirus Towne infected in human U4C-48 cells assessed as decrease in viral titer by luciferase reporter gene assay. Type of data set: functional, organism-based. To be noted: Human betaherpesvirus 5, Towne. Summed up:
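U4C-48 reporter cells (U373MG carrying TRL4 promoter-luciferase) infected with HCMV laboratory strain or clinical isolates and cultured 2 days with compound dilutions; luciferase read by chemiluminescence, triplicate. EC50 taken as concentration reducing luciferase to the level of cells given half the virus inoculum.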

In data set [26] the test system is Human betaherpesvirus 5. As to the kind of experiment: Antiviral activity against Human cytomegalovirus Towne infected in human hTERT-BJ1 cells assessed as decrease in IE1 mRNA level at 5 uM after 24 hrs by immunofluorescent assay. To be noted: BJ.
The subject of data set [27] is Human betaherpesvirus 5. As to the kind of experiment: Antiviral activity against Human cytomegalovirus Towne infected in human hTERT-BJ1 cells assessed as decrease in G6PD gene expression at 15 uM after 24 hrs by RT-PCR. Format: functional, organism-based. To be noted: BJ. Summed up: as §2
The test system of data set [28] is Human betaherpesvirus 5. As to the kind of experiment: Antiviral activity against Human cytomegalovirus Towne infected in human hTERT-BJ1 cells assessed as decrease in IE2 mRNA level at 5 uM after 24 hrs by immunofluorescent assay. Type of data set: functional, organism-based. The following applies: BJ.

Each structure is given as a SMILES string. pEC50: −log10 of the molar value. The source made the active and inactive calls. No cut-off for these calls is given here.

For orientation: pEC50 means the EC50 on a negative log10 scale, so that one unit is a factor of ten. As to `Nc1nc2c(ncn2COC(CO)CO)c(=O)[nH]1` [GANCICLOVIR], the pEC50 in the data set with Caviid betaherpesvirus 2 was 4.59; in data set [1], 5.24; with Human betaherpesvirus 5 [2] it was 5.85.

By CC50 is commonly meant the concentration that lowers cell viability or growth by half. Low readings indicate greater toxicity to the cells, high ones lower toxicity to the cells. Take `NC(=O)C1CCN(c2c(Cl)cncc2Cl)CC1`: the outcome with Human betaherpesvirus 5 [3], in the data set with Human betaherpesvirus 5 [13], with Human betaherpesvirus 5 [14] and in the data set with Human betaherpesvirus 5 [15] was Active. Besides, the inhibition entry with Human betaherpesvirus 5 [4], with Human betaherpesvirus 5 [5], with Human betaherpesvirus 5 [6], in the data set on Human betaherpesvirus 5 [8], in the data set with Human betaherpesvirus 5 [9] and in the data set with Human betaherpesvirus 5 [16] was “Active” throughout. The inhibition entry in the data set with Human betaherpesvirus 5 [20], in the data set with Human betaherpesvirus 5 [22], with Human betaherpesvirus 5 [24], with Human betaherpesvirus 5 [26] and with Human betaherpesvirus 5 [28] was “Active” each time. Besides, the pEC50 is 5.21 with Caviid betaherpesvirus 2; 5.30 in the data set with Human betaherpesvirus 5 [12]; 5.52 in data set [1]; 5.46 in the data set on Human betaherpesvirus 5 [23]; 5.60 in the data set with Human betaherpesvirus 5 [2]; 5.30 in the data set with Human betaherpesvirus 5 [25]. The outcome with Human betaherpesvirus 5 [7] and in the data set with Human betaherpesvirus 5 [27] was inactive. Also, the selectivity ratio in data set [10] and in data set [18] was over 10 in each case. Further, the inhibition result in the data set on Human betaherpesvirus 5 [11] and with Human betaherpesvirus 5 [21] was “inactive” in each case. The CC50 in data set [17] and in data set [19] was 100 µM in each case.
